APJ antagonist = blocks the human apelin receptor APJ; CHO-K1 APJ beta-arrestin complementation, luminescence; inhibition, % at 20 µM; 330,000 tested, 0.32% active; P35414;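 active means inhibition above about 40% at 20 µM, limit read from the data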;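 further: cells challenged with 10 nM apelin-13 agonist together with compound; plate controls were apelin-13 plus DMSO wells for no effect and DMSO wells lacking apelin-13 for full effect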
Target sequence (P35414 whole entry, looked up): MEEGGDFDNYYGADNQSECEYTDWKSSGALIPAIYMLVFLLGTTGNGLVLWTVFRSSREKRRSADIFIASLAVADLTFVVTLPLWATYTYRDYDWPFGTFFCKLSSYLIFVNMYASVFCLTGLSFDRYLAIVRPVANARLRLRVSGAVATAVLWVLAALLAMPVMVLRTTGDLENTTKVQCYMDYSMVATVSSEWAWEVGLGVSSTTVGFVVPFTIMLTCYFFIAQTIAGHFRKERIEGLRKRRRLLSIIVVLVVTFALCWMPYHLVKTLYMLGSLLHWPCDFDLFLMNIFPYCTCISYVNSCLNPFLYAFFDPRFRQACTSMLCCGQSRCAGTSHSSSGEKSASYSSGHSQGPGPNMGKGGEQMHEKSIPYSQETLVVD
EBI2 antag = antagonists of human EBI2 receptor. inhibition, % at 5 µM. EBI2 beta-arrestin recruitment, luminescence, 7a,25-OHC stimulated. P32249. 360,000 tested, 0.81% active; in the data active means inhibition above about 38%;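 further: enzyme fragment complementation signal reports receptor beta-arrestin coupling in cells; 0% = agonist plus DMSO wells and 100% = wells without agonist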
CCR6 antag = CCR6 (human) receptor antagonism; P51684; CHO-K1 CCR6 PathHunter beta-arrestin, luminescence, CCL20-stimulated; inhibition, % at 20 µM; 340,000 tested, 0.49% active; AID 493098;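 active means compounds whose inhibition of the agonist-driven luminescence signal at 20 µM reaches about 50%, limit read from the data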;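 further: cells stimulated with CCL20 at 14 nM final; plate controls were DMSO with CCL20 for no effect and DMSO without agonist for full effect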
CXCR6 block = inhibitors of human CXCR6 receptor; CHO-K1 PathHunter CXCR6 beta-arrestin, luminescence; inhibition, % at 20 µM; 360,000 tested, 0.36% active; AID 602244; in the data active means inhibition above about 34%, passing the limit was not always enough;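 further: antagonist mode with CXCL16 agonist at 10 nM final; 0% = 10 nM CXCL16 with DMSO and 100% = unstimulated wells without agonist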
APJ ag = activates the human apelin receptor APJ; CHO-K1 APJ PathHunter beta-arrestin, luminescence; 0% DMSO wells, 100% apelin; activation, % at 20 µM; 330,000 tested, 0.11% active;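 active means activation more than six SD over the plate average, tested at 20 µM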;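 further: 0% = DMSO alone and 100% = apelin-13 at 10 nM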
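Test system: CHO-K1 APJ beta-arrestin complementation cell line | Compound: Single test compound dose, 20 µM final, 1% DMSO | Incubation: Compound 90 min 25 °C, reagent 1 h | Measured by: beta-gal luminescence | Read-out basis: APJ–arrestin association signal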
An asterisk follows results filed as active; . = not tested or not shown. Only some compounds are listed: those with a hit (about 1.5% of all), similar ones and a draw of the others.

SMILES | APJ antagonist | EBI2 antag | CCR6 antag | CXCR6 block | APJ ag
CCOC(=O)[C@]12CCCC=C1N(Cc1ccc3c(c1)OCO3)C(=O)[C@H](CC(=O)NCc1cccc(C(F)(F)F)c1)C2 | . | 8 | . | 9 | .
Cc1cc(/C=C(\C#N)C(=O)NCc2cccs2)c(C)n1-c1ccccc1F | 11 | 51* | 7 | 7 | -5
COc1ccc(CS(=O)(=O)/C(Cl)=C(/Cl)C(=O)Nc2ccc(OC)nc2)cc1 | 18 | 72* | 28 | 40 | -5
CCCc1cc(=O)oc2cc(C)cc(OCC(=O)N3C[C@H]4C[C@@H](C3)c3cccc(=O)n3C4)c12 | . | -8 | . | 3 | .
CCN1/C(=C/c2cc[n+](C)cc2)C=Cc2cc(C)ccc21 | . | -8 | 57* | 32 | .
COc1cc(CNC(=O)Nc2nnc([C@H]3C[C@H](O)[C@@H](CO)O3)s2)cc(OC)c1OC | . | -7 | . | 12 | .
CCOC(=O)C1CCCN(C(=O)Cn2sc3nc(C)cc(C)c3c2=O)C1 (configuration not stated) | -3 | 0 | 67* | 2 | 1
COc1cccc(C(C(=O)NCc2ccccc2)N2CCN(c3cccc(C)c3C)CC2)c1OC (configuration not stated) | . | 27 | . | . | .
CCOc1ccc(C(CN2CCOCC2)C(C)=O)cc1OC (configuration not stated) | . | 7 | . | 8 | .
Cc1cc(C)c(S(=O)(=O)ON2C(=O)c3ccccc3C2=O)cc1C | 1 | -1 | 67* | 13 | -4
NC(N)=N/N=C(\N=Nc1ccccc1)c1ccc(Cl)cc1 | . | 2 | 63* | 12 | .
CCN(CC)c1ccc(C(=C2C=CC(=[N+](CC)CC)C=C2)c2ccc(N(CC)CC)cc2)cc1 | . | 20 | 114* | 108* | .
COc1cc(N=Nc2ccc3ccccc3c2)ccc1O | 22 | 20 | 51* | 33 | -6
CNC(CC(=O)c1ccc([N+](=O)[O-])cc1)C(Cl)(Cl)Cl (configuration not stated) | . | -1 | . | 90* | .
O=C(c1ccc2nc[nH]c2c1)N1CCN(c2cccc(C(F)(F)F)c2)CC1 | -17 | -33 | 11 | -3 | 0
COc1cc(/C=N/n2c(-c3ccc4c(c3)NC(=O)CO4)csc2=Nc2cccc(C)c2)ccc1O | 7 | 52* | 19 | 13 | -4
Cc1ccc2cc(NC(=O)C3(C)CCN3C(C)C)ccc2n1 (configuration not stated) | . | -4 | . | -2 | .
CCCCNc1c(-c2ccc(SC(C)CC)c(OC)c2)nc2ccc(Cl)cn12 (configuration not stated) | -7 | 26 | 6 | -1 | -1
Fc1cccc(NC(=S)NNc2c3ccccc3nc3ccccc23)c1 | . | -3 | 56* | 38 | .
CCOC(=O)C1CCN(C(=O)COc2cccc(C)c2)CC1 | -19 | 11 | 9 | 2 | -6
COc1ccc(Cn2c(=O)[nH]c3cc(C(=O)N4CCN(Cc5ccccc5)CC4)ccc3c2=O)cc1 | -6 | 3 | -9 | 1 | 5
Oc1ccc(N=Nc2nc(-c3ccccc3)c(-c3ccccc3)[nH]2)cc1 | 54* | 42 | 67* | 53* | -8
COc1ccc(NC(=O)c2cc(-c3cc(C)cc(F)c3)n[nH]2)cc1OC | . | 2 | . | -10 | .
COc1cc(/C=C2/CCc3ccccc3C2=O)cc(OC)c1OC | -7 | 2 | 9 | -21 | 2
Cc1ccnc(N2C(=O)c3cccc4c([N+](=O)[O-])ccc(c34)C2=O)c1 | -12 | 28 | 50 | 42* | -1
Cc1ccc(NC(=O)C2CCN(S(=O)(=O)c3ccc4c(c3)OCCCO4)CC2)nc1 | 16 | -8 | 2 | -11 | -2
O=C(NCC(F)(F)F)c1[nH]c(C(F)(F)F)nc1-c1ccccc1 | . | 1 | . | -7 | .
OC(COc1ccccc1)CN1CCN(c2ccccc2)CC1 (configuration not stated) | . | 11 | 13 | -1 | .
COc1ccc(OCCN2CCN(S(=O)(=O)c3ccccc3C#N)CC2)cc1 | 1 | 35 | 6 | -5 | 9
N=C1C=CC(=C(c2ccc(N)cc2)c2ccc(N)cc2)C=C1 | . | 15 | 51* | 39 | .

Screens as filed in PubChem.
